Test results as given in ChEMBL document CHEMBL1131235, “(R)-(+)-2-[[[3-(Morpholinomethyl)-2H-chromen-8-yl]oxy]methyl] morpholine methanesulfonate: a new selective rat 5-hydroxytryptamine1B receptor antagonist” (J Med Chem, 1998).

Assays:
[1] = molecular target: 5-hydroxytryptamine receptor 1B (Rattus norvegicus, UniProt P28564); experiment: Binding affinity against 5-hydroxytryptamine 1B receptor in membranes of Rat cerebral cortex; type: tissue-based
Summary of the method: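 Rat cerebral cortical membranes labelled with [125I]iodocyanopindolol in the presence of 60 μM isoproterenol to block β-adrenoceptor binding. Nonspecific binding was defined with 10 μM 5-HT.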

Rattus norvegicus [2] = experiment: Effect on the wet dog shake response(WDS) in rats after 8 determinations at a dose of 1 mg/kg, sc pretreated with saline; settings: route subcutaneous
Rattus norvegicus [3] = experiment: Effect on the wet dog shake response(WDS) in rats after 8 determinations at a dose of 1 mg/kg, sc pretreated with 200 mg/kg ip of pCPA.

Chain of 5-hydroxytryptamine receptor 1B (P28564 whole entry): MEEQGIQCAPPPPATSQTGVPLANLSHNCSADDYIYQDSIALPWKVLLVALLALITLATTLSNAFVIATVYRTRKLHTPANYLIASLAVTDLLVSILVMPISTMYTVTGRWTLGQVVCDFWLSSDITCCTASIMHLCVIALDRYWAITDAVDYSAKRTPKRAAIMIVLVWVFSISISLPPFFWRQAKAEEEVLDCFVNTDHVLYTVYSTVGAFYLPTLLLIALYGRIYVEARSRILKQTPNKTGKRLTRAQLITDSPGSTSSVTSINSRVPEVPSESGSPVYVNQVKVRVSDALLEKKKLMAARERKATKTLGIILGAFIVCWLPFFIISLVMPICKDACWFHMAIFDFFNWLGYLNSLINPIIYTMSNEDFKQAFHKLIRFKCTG

Structure (SMILES) | Ki [1] [nM] | No. of WDS/60 min (Rattus norvegicus [2]) | No. of WDS/60 min (Rattus norvegicus [3])
c1ccc2nc(N3CCNCC3)ccc2c1 [QUIPAZINE] | – | 36 | 30
O=C(C1=Cc2cccc(OCC3CNCCO3)c2OC1)N1CCOCC1 (stereo not drawn) | 240 | – | –
C1=C(CN2CCOCC2)COc2c1cccc2OCC1CNCCO1 (racemic) | 60 | – | –

More lines, main results first:

Ki [1] [nM] | Structure (SMILES) | No. of WDS/60 min (Rattus norvegicus [2]) | No. of WDS/60 min (Rattus norvegicus [3])
1400 | N#CC1=Cc2cccc(OCC3CCCNC3)c2OC1 (racemic) | – | –
445 | N#CC1=Cc2cccc(OCC3CNCCO3)c2CC1 (racemic) | – | –
3600 | CN1CCOC(COc2cccc3c2OCC(C#N)=C3)C1 (racemic) | – | –
250 | N#CC1=Cc2cccc(OCC3CNCCO3)c2OC1 (racemic) | – | –
